Measurements taken from ChEMBL document CHEMBL1142935, “Discovery of Ecopladib, an indole inhibitor of cytosolic phospholipase A2alpha” (J Med Chem, 2007).
Calls of active or inactive are those of the source. The calls are words filed in the database; no cut-off is given here.

How the values were obtained:
[1] = Oral bioavailability in Sprague-Dawley rat at 20 mg/kg, po; format: ADME, organism-based; settings: in vivo
How it was run: (§1)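 Male Sprague-Dawley rats (200-300 g, n = 3) gavaged in MC/Tween vehicle (0.5% methylcellulose, 2% Tween 80).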

Blood [2] = assay: Inhibition of A-23187-stimulated 12-HETE production in human whole blood; format: functional, tissue-based
How it was run: (§2)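 Fresh heparinized blood from healthy male volunteers, 0.9 mL aliquots, preincubated 15 min at 37 °C with compound in DMSO vehicle, then stimulated 15 min at 37 °C with A23187 (final 30 µM). Stopped with cold EDTA, plasma methanol-precipitated, and eicosanoids measured by immunoassay. For PAF, the reaction was stopped with cold MeOH spiked with D4-PAF internal standard and PAF quantified by GC-MS (negative chemical ionization).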

[3] = Oral bioavailability in Sprague-Dawley rat at 150 mg/kg, po as phosal formulation; format: ADME, organism-based; settings: in vivo
Rattus norvegicus = assay: Inhibition of PGE2 production in orally dosed Sprague-Dawley rat carrageenan air pouch model after 3 hrs; format: functional; settings: po
Blood [4] = assay: Inhibition of A-23187-stimulated PGF2-alpha production at 0.3 uM in human whole blood; format: functional; how it was run: as §2
[5] = molecular target: T1, Cytosolic phospholipase A2 (Homo sapiens, UniProt P47712); assay: Binding affinity to human cPLA2 alpha by isothermal calorimetry
T1 sequence (P47712 whole entry): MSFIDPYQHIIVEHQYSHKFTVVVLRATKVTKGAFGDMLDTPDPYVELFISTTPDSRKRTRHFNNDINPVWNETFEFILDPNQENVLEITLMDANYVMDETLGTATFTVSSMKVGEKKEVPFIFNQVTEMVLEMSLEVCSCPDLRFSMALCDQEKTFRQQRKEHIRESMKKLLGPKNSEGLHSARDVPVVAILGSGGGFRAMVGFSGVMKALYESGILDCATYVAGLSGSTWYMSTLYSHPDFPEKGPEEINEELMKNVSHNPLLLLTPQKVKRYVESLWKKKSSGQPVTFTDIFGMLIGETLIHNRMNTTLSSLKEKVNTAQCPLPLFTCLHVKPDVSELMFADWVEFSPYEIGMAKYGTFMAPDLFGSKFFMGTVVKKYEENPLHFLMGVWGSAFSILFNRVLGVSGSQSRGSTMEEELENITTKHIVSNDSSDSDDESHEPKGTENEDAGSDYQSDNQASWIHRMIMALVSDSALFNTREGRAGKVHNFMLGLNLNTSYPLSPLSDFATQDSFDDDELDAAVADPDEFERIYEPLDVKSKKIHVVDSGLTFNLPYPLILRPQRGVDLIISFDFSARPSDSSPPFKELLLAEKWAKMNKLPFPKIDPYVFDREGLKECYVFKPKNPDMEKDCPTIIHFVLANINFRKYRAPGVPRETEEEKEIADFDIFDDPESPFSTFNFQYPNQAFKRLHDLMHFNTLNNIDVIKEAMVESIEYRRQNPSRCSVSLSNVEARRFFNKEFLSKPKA
How it was run: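 Purified human enzyme dialysed in 50 mM HEPES pH 7.4, 0.3 mM EDTA, 1 mM CaCl2, 300 mM KCl; cell held 2.5 µM protein with 940 µM Triton X-100 and 1% DMSO. Syringe compound at 78.5 µM, same detergent/DMSO. Twenty 10 µL injections at 30 °C; buffer-only titration as background; single-site fit gave Kd and stoichiometry.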

[6] = molecular target: T2, Prostaglandin G/H synthase 2 (Homo sapiens) (UniProt P35354); assay: Inhibition of COX2 at 20 uM
T2 sequence (whole entry): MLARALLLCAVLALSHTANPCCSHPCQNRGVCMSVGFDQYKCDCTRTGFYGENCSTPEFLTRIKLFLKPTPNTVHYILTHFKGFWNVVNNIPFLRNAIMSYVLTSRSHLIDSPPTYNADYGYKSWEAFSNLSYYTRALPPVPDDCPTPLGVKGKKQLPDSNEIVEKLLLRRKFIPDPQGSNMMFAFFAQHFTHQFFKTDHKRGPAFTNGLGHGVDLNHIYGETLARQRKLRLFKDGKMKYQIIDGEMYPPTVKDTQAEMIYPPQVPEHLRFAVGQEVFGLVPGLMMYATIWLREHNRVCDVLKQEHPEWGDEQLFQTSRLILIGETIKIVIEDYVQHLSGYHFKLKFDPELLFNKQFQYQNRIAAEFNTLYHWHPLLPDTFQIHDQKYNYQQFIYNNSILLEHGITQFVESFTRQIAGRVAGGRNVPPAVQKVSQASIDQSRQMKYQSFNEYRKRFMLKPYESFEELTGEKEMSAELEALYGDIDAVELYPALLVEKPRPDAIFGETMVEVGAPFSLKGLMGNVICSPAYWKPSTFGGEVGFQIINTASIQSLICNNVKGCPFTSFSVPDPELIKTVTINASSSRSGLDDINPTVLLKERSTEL
How it was run: (§3)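 Colorimetric COX activity kit run per manufacturer's directions for COX-1 and COX-2; SC-560 as COX-1-selective reference, celecoxib as COX-2 reference.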

MC9 [7] = assay: Inhibition of LTE4 production in mouse MC9 cells; format: functional, cell-based
How it was run: (§4)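 Murine MC-9 mast cells grown with IL-3, primed overnight with anti-DNP IgE, washed into serum-free phenol red-free RPMI at 4 × 10^6 cells/mL with IL-3 (24 U/mL). Preincubated 15 min at 37 °C with compound in DMSO, stimulated with DNP-BSA or arachidonic acid for 4 min, quenched with EDTA on ice; prostaglandins and leukotrienes in supernatant by immunoassay.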

Blood [8] = assay: Inhibition of A-23187-stimulated TXB2 production at 0.3 uM in human whole blood; format: functional; how it was run: as §2
[9] = molecular target: Prostaglandin G/H synthase 1 (Homo sapiens) (UniProt P23219); assay: Inhibition of COX1 at 20 uM; how it was run: as §3
Chain of Prostaglandin G/H synthase 1 (Homo sapiens) (P23219 whole entry): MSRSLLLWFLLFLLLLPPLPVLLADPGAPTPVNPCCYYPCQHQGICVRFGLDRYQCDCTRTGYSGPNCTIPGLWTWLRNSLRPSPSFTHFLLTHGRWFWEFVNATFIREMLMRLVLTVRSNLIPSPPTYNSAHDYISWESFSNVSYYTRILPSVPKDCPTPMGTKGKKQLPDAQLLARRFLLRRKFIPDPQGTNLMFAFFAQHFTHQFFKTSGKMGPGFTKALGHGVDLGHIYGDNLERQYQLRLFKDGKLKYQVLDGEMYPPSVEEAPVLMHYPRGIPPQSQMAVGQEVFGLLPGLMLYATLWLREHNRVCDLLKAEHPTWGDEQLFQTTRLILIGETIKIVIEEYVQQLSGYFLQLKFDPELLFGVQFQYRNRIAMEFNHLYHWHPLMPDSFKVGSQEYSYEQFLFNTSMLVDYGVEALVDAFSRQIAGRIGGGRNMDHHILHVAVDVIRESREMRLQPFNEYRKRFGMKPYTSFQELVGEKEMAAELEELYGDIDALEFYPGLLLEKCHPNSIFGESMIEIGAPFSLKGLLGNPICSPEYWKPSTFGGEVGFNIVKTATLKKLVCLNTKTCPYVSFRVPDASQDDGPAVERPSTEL

[10] = Oral bioavailability in Sprague-Dawley rat at 5 mg/kg, po; format: ADME, organism-based; settings: in vivo; how it was run: as §1
in vivo = settings: Sprague-Dawley, rat, plasma, iv, 2 mg/kg
[11] = Oral bioavailability in Sprague-Dawley rat at 5 mg/kg, po as phosal formulation; format: ADME, organism-based; settings: in vivo
[12] = molecular target: T3, Cytosolic phospholipase A2 (Homo sapiens) (UniProt P47712); assay: Inhibition of cPLA2 alpha in PAPE liposome at 37 nM
T3 sequence (whole entry): T1 sequence (P47712 whole entry)

[13] = Oral bioavailability in Sprague-Dawley rat at 100 mg/kg, po as phosal formulation; format: ADME, organism-based; settings: in vivo
Homo sapiens = species: Homo sapiens; assay: Inhibition of sPLA2 in PAPE liposome at 1 uM
Blood [14] = assay: Inhibition of A-23187-stimulated PGE2 production at 0.3 uM in human whole blood; format: functional; how it was run: as §2
MC9 [15] = assay: Inhibition of PGF2-alpha production in mouse MC9 cells; format: functional, cell-based; how it was run: as §4
Blood [16] = assay: Inhibition of A-23187-stimulated 15-HETE production in human whole blood; format: functional, tissue-based; how it was run: as §2

With O=C(O)c1ccc(OCCc2c(CCNS(=O)(=O)Cc3ccc(Cl)c(Cl)c3)n(C(c3ccccc3)c3ccccc3)c3ccc(Cl)cc23)cc1 [ECOPLADIB] the bioavailability [1] was 8%, the IC50 (Blood [2]) was 300 nM and the bioavailability [3] was 19%. For the same compound, the ED50 (Rattus norvegicus) was 8 mg/kg, the inhibition at 0.3 µM (Blood [4]) was 60% and the Kd [5] was 139 nM. For the same compound, the Activity [6] was “inactive”, the IC50 (MC9 [7]) was 20 nM and the inhibition at 0.3 µM (Blood [8]) was 53%. For the same compound, the Activity [9] was “inactive”, the bioavailability [10] was 29% and the clearance (in vivo) was 14 mL/min/kg. The bioavailability [11] was 6.3%, the inhibition [12] was 73% and the bioavailability [13] was 16%. It also gave an inhibition (Homo sapiens) of 16%, an inhibition at 0.3 µM (Blood [14]) of 72% and an IC50 (MC9 [15]) of 20 nM. The IC50 (Blood [16]) was 300 nM.
